{"source": "paper PMC11303703", "about": "(Scientific Reports, 2024)", "key": {"T.b. brucei": {"system": "T.b. brucei", "assay": "Trypanosoma brucei assay", "assay_type": "cell-based", "settings": "48 h, read-out: Antitrypanosomal IC50", "method_in_brief": "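In vitro T. b. brucei cultures in 96-well plates were exposed to the test agent for 48 h; the extract was screened at 25 µg/mL unless otherwise stated. Surviving parasites were counted by adding a resazurin reagent and reading resorufin fluorescence (Ex 560/Em 590). Pentamidine reference; triplicate wells; IC50 from dose-response data.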"}, "Trypanosoma brucei": {"system": "Trypanosoma brucei", "settings": "cited from earlier work"}, "P. falciparum W2": {"system": "P. falciparum W2", "settings": "read-out: IC50 against P. falciparum W2; cultured malaria parasites; cited from earlier work"}, "falcipain-2": {"system": "falcipain-2", "settings": "read-out: IC50 against falcipain-2; cited from earlier work"}, "HIV-1 IN": {"system": "HIV-1 IN", "settings": "by chelating the active site Mg2+ cofactor; cited from earlier work"}, "[1]": {"assay": "DPPH radical scavenging assay", "settings": "37 °C, 30 min, 517 nm, n = 3", "method_in_brief": "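Ethanolic DPPH (300 µM before mixing) was combined with test solution (0.5 mg/mL before mixing) and held at 37 °C for 30 min, then read at 517 nm. % radical scavenging was taken relative to a DMSO control. IC50 is the concentration removing 50% of the initial DPPH, fitted by kinetics software. N-acetyl-L-cysteine standard; 3 replicates.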"}, "Cytotoxicity assay": {"assay": "Cytotoxicity assay", "assay_type": "cell-based", "settings": "human, HeLa cells", "method_in_brief": "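HeLa cells grown in DMEM with 5 mM L-glutamine, 10% FBS and penicillin/streptomycin/fungizone, then exposed to the test agent for 24 h in 96-well plates. A resazurin reagent was added and the resorufin formed by surviving cells was read by fluorescence (Ex 560/Em 590). Triplicate wells; emetine as positive control.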"}}}
{"compound": "N=C(N)c1ccc(OCCCCCOc2ccc(C(=N)N)cc2)cc1", "note": "[pentamidine]", "values": [{"measurement": "IC50", "setting": "T.b. brucei", "value": "0.000782 ± 6e-06", "unit": "µM"}]}
{"compound": "epigallocatechin-3-gallate", "values": [{"measurement": "activity against Trypanosoma brucei", "setting": "Trypanosoma brucei", "value": "active against Trypanosoma brucei"}]}
{"compound": "COC(=O)c1c(O)ccc(O)c1O", "note": "[2,3,6-trihydroxy methyl benzoate]", "values": [{"measurement": "IC50", "setting": "P. falciparum W2", "value": "13 ± 1.63", "unit": "µM"}, {"measurement": "IC50", "setting": "falcipain-2", "value": "6.09 ± 0.87", "unit": "µM"}]}
{"compound": "COC(=O)c1cc(O)c(O)c(O)c1", "note": "[methyl gallate, Methyl gallate]", "values": [{"measurement": "HIV-1 IN inhibition", "setting": "HIV-1 IN", "value": "inhibits HIV-1 IN"}]}
{"compound": "CC(=O)N[C@@H](CS)C(=O)O", "note": "[N-acetyl-L-cysteine]", "values": [{"measurement": "Antioxidant IC50", "setting": "[1]", "value": "14.1 ± 0.1", "unit": "µg/mL"}]}
{"compound": "O=C(O)c1c(O)ccc(O)c1O", "note": "[2,3,6-trihydroxy benzoic acid]", "values": [{"measurement": "IC50", "setting": "P. falciparum W2", "value": "16.5 ± 0.47", "unit": "µM"}, {"measurement": "IC50", "setting": "falcipain-2", "value": "35.4 ± 22.4", "unit": "µM"}]}
{"compound": "CC[C@H]1CN2CCc3cc(OC)c(OC)cc3[C@@H]2C[C@@H]1C[C@H]1NCCc2cc(OC)c(OC)cc21", "note": "[emetine]", "values": [{"measurement": "IC50 at 24 h", "setting": "Cytotoxicity assay", "value": "0.045 ± 0.01", "unit": "µM"}]}
